This sample holds only a part of the variants without activity.
B1: tRNA (parent)
chain: GUUCCGUUGGCGUAAUGGUAACGCGUCUCCCUCCUAAGGAGAAGACUGCGGGUUCGAGUCCCGUACGGAACG

Variants of: B1
Assay: yeast fitness relative to wild type (ratio to wild type); higher = fitter; tRNA-Arg(CCU), competitive growth, 37 C, YPD
Method in brief: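 Gene amplicons from the start population and from each of six end populations were read by 100-nucleotide paired-end sequencing. Those end populations came from pooled Saccharomyces cerevisiae strains carrying tRNA-Arg(CCU) gene variants at the native locus, competed in YPD at 37°C for 24 hours. Fitness relative to wild type was worked out from changes in genotype frequencies. Genotypes needed ≥ 100 starting reads, and estimates < 0.5 were set to 0.5.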

Point of comparison: C46U A69U A70G, yeast fitness 0.761. Against it:
- U47C A57U — lower, 0.623
- U47A A70G — higher, 0.921
- U47A A70U — higher, 1.06
- C46U A57U — higher, 1
- A45G C61A A65U — lower, ≤ 0.5
- G48C A69U — higher, 0.95
- A45U C60U G68A — lower, 0.575
- C46A C49G C55U — lower, 0.563
- A45G C49G A65U — lower, 0.56
- C46G A57U — higher, 0.907
- C46G A57C — lower, 0.61
- U47C G67C — higher, 0.886
- U47C G67U — higher, 0.86
- U47G C49A G63A G68A — lower, ≤ 0.5
- C46G C61G A65C — lower, 0.574
- C46U C55A — lower, 0.587
- C46U U54C A69C — higher, 0.778
- C46U G58C C60A — lower, 0.637
- C49A C61G — lower, 0.541
- C49A C61U — lower, 0.607
- G48C C60A — lower, 0.644
- A45U G48C — higher, 0.857
- G48C C66A — lower, 0.633
- G48C A65C — higher, 0.989
- C46A C49U — higher, 0.958
- C46A C49G — lower, 0.746
- A45U C62U C66U — lower, 0.704
- C46G G56A A57C C61U — lower, 0.575
- G48C C62U — higher, 0.899
- C46G C66U — higher, 0.928
- C46G C66G — higher, 0.986
- G48A U54C A69C — lower, 0.686
- U47A C61U A70C — lower, 0.558
- U47C C49A G51A C55A C60A — lower, ≤ 0.5
- C46U A70C — higher, 0.976
- C46G G67C — higher, 0.86
- C46G G67A — higher, 0.912
- C46U U54C G68A — lower, ≤ 0.5
- U47C C49A A65G — lower, ≤ 0.5
- A45U C49A — lower, 0.57
- A45G A69C — higher, 0.912
- A45G A69U — higher, 1.01
- C46A C49A A70C — lower, ≤ 0.5
- G48C G52C — lower, 0.552
- C46U C49U U53C — lower, 0.703
- C46U G52A U59C — lower, 0.631
- U47A — higher, 0.99
- U47G — lower, 0.633
- U47C — higher, 1
- C46A U64G — higher, 0.82
- C49A A57C A69C — lower, ≤ 0.5
- C49A A57C A69U — lower, 0.528
- U47C G51A — higher, 0.906
- U47G U59A — lower, 0.543
- C46G C49A G68C A69G — lower, ≤ 0.5
- A45U U59G — lower, 0.66
- A45U U59C — higher, 0.897
- U47A U64A — lower, 0.677
- G48A G58A U59G G67A — lower, ≤ 0.5
- U47A U59A U64G — lower, ≤ 0.5
- C49A C60G — lower, 0.638
- C46A A57G G68A — lower, 0.605
- C46U A57C U64C — lower, ≤ 0.5
- G48C C62G A65U — lower, ≤ 0.5
- A45U G52A U64C A69U — lower, ≤ 0.5
- A45G C49U C55G C61G — lower, 0.732
- C46A G48C — higher, 0.924
- C46G A69U — higher, 1.03
- C46G A69C — higher, 0.972
- G48A C49A — higher, 0.969
- U47C A57G C62U — lower, ≤ 0.5
- G48U C61A — lower, ≤ 0.5
- A45U G56A A69C — higher, 0.766
- C46U C66G — higher, 0.949
- C46U C66A — higher, 0.853
- C46A C55A A65C — lower, 0.533
- C49A C62U C66U — lower, 0.585
- C46G C61G C62A — lower, ≤ 0.5
- G48A U53C C60A C61U — lower, ≤ 0.5
- G48A C66U — higher, 0.97
- C46U C62U — higher, 1
- C46U C62A — lower, 0.684
